ChEMBL document CHEMBL4428078, “Discovery of S3-Truncated, C-6 Heteroaryl Substituted Aminothiazine β-Site APP Cleaving Enzyme-1 (BACE1) Inhibitors” (J Med Chem, 2016)
Values belong to the molecule of their own block, whether it stands above or below them.

How the values were obtained:
[1] = Metabolic stability in mouse liver microsomes assessed as compound remaining at 0.5 uM measured after 10 mins; type: ADME, Microsome; conditions: read-out: Stability
Summary of the method: (§1)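 Test compound at 0.5 µM incubated 10 min with mouse, rat or human liver microsomes. Read-out is percent of parent compound remaining.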

[2] = target: Beta-secretase 1 (Homo sapiens, UniProt P56817); experiment: Inhibition of BACE1 in human H4 cells expressing swedish mutant APP751 assessed as reduction in amyloid beta level measured after 19 hrs; type: cell-based
[3] = Metabolic stability in rat liver microsomes assessed as compound remaining at 0.5 uM measured after 10 mins; type: ADME, Microsome; conditions: read-out: Stability; summary of the method: as §1
[4] = Metabolic stability in human liver microsomes assessed as compound remaining at 0.5 uM measured after 10 mins; type: ADME, Microsome; conditions: read-out: Stability; summary of the method: as §1
[5] = tested on: Mus musculus; experiment: In vivo inhibition of BACE1 in mouse assessed as reduction in brain amyloid beta level at 30 mg/kg, po measured after 3 hrs by ELISA relative to control; type: functional
Summary of the method: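 Young mice dosed orally at 30 mg/kg. Brain Aβ was measured 3 h post-dose and expressed as percent reduction.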

[6] = Drug uptake in mouse brain at 30 mg/kg, po measured after 3 hrs; type: ADME, organism-based; conditions: read-out: Drug uptake
Summary of the method: (§2)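 Young mice given a single oral dose of 30 mg/kg. Total brain and plasma drug levels were measured 3 h post-dose and the brain/plasma ratio derived.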

[7] = Ratio of drug level in brain to plasma of mouse at 30 mg/kg, po measured at 3 hrs post dose; type: ADME, organism-based; conditions: read-out: BPR; summary of the method: as §2
[8] = Plasma concentration in mouse at 30 mg/kg, po measured after 3 hrs; type: ADME, organism-based; summary of the method: as §2
[9] = target: Cytochrome P450 2D6 (Homo sapiens, UniProt P10635); experiment: Inhibition of recombinant human CYP2D6 preincubated for 10 mins followed by addition of AMMC as substrate measured after 45 mins; type: ADME
Summary of the method: (§3)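 Inhibition of recombinant human CYP1A2, CYP2C9, CYP2C19, CYP2D6 and CYP3A4 enzymes, reported as IC50.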

[10] = Drug uptake in rat brain at 3 mg/kg, po measured after 5 hrs; type: ADME, organism-based; conditions: read-out: Drug uptake
Summary of the method: (§4)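 Female rats dosed orally in PEG-400:EtOH:Tween 80 (84:15:1) at 1, 3 or 10 mg/kg. Plasma and brain were collected 5 h post-dose, N=5 rats/dose. Total drug concentrations were determined and the brain/plasma ratio calculated. Values are means with SD.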

[11] = Ratio of drug level in brain to plasma of rat at 1 mg/kg, po measured at 5 hrs post dose; type: ADME, organism-based; conditions: read-out: BPR; summary of the method: as §4
[12] = Oral bioavailability in rat at 10 mg/kg measured after 5 hrs; type: ADME, organism-based; conditions: in vivo
Summary of the method: (§5)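 Rat IV/PO pharmacokinetics with a 2 mg/kg IV bolus and a 10 mg/kg oral dose. […] Oral bioavailability is calculated from the IV and PO AUC values.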

[13] = Fraction unbound in rat plasma; type: ADME, cell-free
Summary of the method: (§6)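 Unbound fraction of drug determined in human, rat and mouse plasma, reported as percent unbound.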

[14] = Fraction unbound in human plasma; type: ADME, cell-free; summary of the method: as §6
[15] = tested on: Rattus norvegicus; experiment: In vivo inhibition of BACE1 in po dosed rat assessed as reduction in total amyloid beta level in brain measured after 5 hrs by ELISA relative to control
[16] = Plasma concentration in rat at 10 mg/kg, po measured after 5 hrs; type: ADME, organism-based; summary of the method: as §4
[17] = target: Cytochrome P450 3A4 (Homo sapiens, UniProt P08684); experiment: Inhibition of recombinant human CYP3A4 preincubated for 10 mins followed by addition of BFC as substrate measured after 45 mins; type: ADME; summary of the method: as §3
[18] = Clearance in rat plasma at 2 mg/kg, iv administered as bolus or 10 mg/kg, po relative to hepatic blood flow; type: ADME, organism-based; conditions: in vivo
Summary of the method: (§7)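 Rats given a 2 mg/kg IV bolus or 10 mg/kg orally for IV/PO pharmacokinetics. Clearance and volume of distribution come from the IV arm. Clearance is also expressed against rat hepatic blood flow.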

[19] = Ratio of fraction unbound in rat plasma to IC50 for BACE1 in human H4 cells expressing swedish mutant APP751; type: ADME, cell-based
[20] = Cmax in rat at 10 mg/kg, po measured after 5 hrs; type: ADME, organism-based; design: dose 10 mg/kg, route oral; conditions: in vivo; summary of the method: as §5
[21] = Drug uptake in rat brain at 10 mg/kg, po measured after 5 hrs; type: ADME, organism-based; conditions: read-out: Drug uptake; summary of the method: as §4
[22] = Volume of distribution in rat plasma at 2 mg/kg, iv administered as bolus or 10 mg/kg, po; type: ADME, organism-based; summary of the method: as §7
[23] = target: T1, Cytochrome P450 1A2 (Homo sapiens, UniProt P05177); experiment: Inhibition of recombinant human CYP1A2 preincubated for 10 mins followed by addition of CEC as substrate measured after 45 mins; type: ADME; summary of the method: as §3
T1 sequence (P05177 whole entry): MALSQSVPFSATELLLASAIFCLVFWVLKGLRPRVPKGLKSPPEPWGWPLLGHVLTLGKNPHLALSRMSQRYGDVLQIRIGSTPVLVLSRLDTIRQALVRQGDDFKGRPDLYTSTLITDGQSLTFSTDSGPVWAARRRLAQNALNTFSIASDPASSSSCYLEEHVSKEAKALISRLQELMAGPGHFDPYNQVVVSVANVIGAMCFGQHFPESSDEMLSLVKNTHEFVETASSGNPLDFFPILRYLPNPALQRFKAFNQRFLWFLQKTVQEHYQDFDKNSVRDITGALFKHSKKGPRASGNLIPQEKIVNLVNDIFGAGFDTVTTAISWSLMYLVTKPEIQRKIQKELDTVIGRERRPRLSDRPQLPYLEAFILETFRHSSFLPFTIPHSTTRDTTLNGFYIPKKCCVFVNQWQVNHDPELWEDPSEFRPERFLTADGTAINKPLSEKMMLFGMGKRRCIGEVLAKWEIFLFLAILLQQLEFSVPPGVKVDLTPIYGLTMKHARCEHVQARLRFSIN

[24] = target: Cytochrome P450 2C19 (Homo sapiens, UniProt P33261); experiment: Inhibition of recombinant human CYP2C19 preincubated for 10 mins followed by addition of CEC as substrate measured after 45 mins; type: ADME; summary of the method: as §3
[25] = Fraction unbound in mouse plasma; type: ADME, cell-free; summary of the method: as §6
[26] = Clearance in rat plasma at 2 mg/kg, iv administered as bolus or 10 mg/kg, po; type: ADME, organism-based; summary of the method: as §7
[27] = tested on: Rattus norvegicus; experiment: In vivo inhibition of BACE1 in po dosed rat assessed as reduction in brain amyloid beta42 level measured after 5 hrs by ELISA
[28] = Ratio of drug level in brain to plasma of rat at 3 mg/kg, po measured at 5 hrs post dose; type: ADME, organism-based; conditions: read-out: BPR; summary of the method: as §4
[29] = Drug uptake in rat brain at 1 mg/kg, po measured after 5 hrs; type: ADME, organism-based; conditions: read-out: Drug uptake; summary of the method: as §4
[30] = Plasma concentration in rat at 3 mg/kg, po measured after 5 hrs; type: ADME, organism-based; summary of the method: as §4
[31] = Ratio of drug level in brain to plasma of rat at 10 mg/kg, po measured at 5 hrs post dose; type: ADME, organism-based; conditions: read-out: BPR; summary of the method: as §4
[32] = tested on: Rattus norvegicus; experiment: In vivo inhibition of BACE1 in po dosed rat assessed as reduction in brain amyloid beta42 level measured after 5 hrs by ELISA relative to control
[33] = Plasma concentration in rat at 1 mg/kg, po measured after 5 hrs; type: ADME, organism-based; summary of the method: as §4
[34] = target: Cytochrome P450 2C9 (Homo sapiens, UniProt P11712); experiment: Inhibition of recombinant human CYP2C9 preincubated for 10 mins followed by addition of MFC as substrate measured after 45 mins; type: ADME; summary of the method: as §3
[35] = tested on: Rattus norvegicus; experiment: In vivo inhibition of BACE1 in po dosed rat assessed as reduction in brain amyloid beta40 level measured after 5 hrs by ELISA relative to control
[36] = Fraction unbound in rat plasma at 1 to 10 mg/kg, po; type: ADME, organism-based; conditions: in vivo

Beta-secretase 1, sequence (P56817 whole entry): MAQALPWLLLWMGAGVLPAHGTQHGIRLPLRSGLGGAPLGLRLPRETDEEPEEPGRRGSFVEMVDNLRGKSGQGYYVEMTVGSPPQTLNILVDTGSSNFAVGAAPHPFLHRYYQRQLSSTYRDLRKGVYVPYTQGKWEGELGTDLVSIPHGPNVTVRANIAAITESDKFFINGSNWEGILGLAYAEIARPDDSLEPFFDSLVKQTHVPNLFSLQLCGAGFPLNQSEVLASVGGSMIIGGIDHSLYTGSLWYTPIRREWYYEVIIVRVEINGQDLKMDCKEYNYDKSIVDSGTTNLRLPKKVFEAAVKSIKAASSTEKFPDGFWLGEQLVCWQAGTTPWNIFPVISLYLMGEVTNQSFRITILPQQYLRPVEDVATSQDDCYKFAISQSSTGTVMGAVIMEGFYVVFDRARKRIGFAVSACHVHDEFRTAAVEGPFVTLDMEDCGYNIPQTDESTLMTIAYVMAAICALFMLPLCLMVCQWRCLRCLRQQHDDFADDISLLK
Cytochrome P450 2D6, sequence (P10635 whole entry): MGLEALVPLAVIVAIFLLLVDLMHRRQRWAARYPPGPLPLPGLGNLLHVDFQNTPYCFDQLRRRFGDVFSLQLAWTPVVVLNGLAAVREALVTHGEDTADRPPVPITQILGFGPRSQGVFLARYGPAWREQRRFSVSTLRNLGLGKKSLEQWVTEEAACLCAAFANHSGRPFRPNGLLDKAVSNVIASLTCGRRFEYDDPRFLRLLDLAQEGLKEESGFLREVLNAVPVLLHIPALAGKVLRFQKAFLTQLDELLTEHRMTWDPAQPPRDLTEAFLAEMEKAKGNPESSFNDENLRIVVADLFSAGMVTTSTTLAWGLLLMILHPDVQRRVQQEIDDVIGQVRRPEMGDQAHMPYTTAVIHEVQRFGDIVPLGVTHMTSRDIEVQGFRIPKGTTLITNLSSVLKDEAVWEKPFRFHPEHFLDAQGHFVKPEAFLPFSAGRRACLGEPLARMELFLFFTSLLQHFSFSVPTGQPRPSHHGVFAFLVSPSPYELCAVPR
Cytochrome P450 3A4, sequence (P08684 whole entry): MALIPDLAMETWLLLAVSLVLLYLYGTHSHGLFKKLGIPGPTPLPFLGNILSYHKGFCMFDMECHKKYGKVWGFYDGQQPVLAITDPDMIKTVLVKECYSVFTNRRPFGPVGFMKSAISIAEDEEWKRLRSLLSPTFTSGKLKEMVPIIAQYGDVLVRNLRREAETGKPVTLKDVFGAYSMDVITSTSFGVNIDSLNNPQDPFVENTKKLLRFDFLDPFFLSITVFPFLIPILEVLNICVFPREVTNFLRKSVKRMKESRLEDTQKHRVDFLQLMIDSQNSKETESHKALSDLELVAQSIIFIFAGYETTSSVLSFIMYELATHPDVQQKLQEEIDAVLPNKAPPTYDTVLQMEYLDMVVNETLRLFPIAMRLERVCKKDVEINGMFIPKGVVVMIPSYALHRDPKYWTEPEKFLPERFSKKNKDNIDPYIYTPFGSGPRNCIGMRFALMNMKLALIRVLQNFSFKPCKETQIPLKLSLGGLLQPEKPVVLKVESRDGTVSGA
Cytochrome P450 2C19, sequence (P33261 whole entry): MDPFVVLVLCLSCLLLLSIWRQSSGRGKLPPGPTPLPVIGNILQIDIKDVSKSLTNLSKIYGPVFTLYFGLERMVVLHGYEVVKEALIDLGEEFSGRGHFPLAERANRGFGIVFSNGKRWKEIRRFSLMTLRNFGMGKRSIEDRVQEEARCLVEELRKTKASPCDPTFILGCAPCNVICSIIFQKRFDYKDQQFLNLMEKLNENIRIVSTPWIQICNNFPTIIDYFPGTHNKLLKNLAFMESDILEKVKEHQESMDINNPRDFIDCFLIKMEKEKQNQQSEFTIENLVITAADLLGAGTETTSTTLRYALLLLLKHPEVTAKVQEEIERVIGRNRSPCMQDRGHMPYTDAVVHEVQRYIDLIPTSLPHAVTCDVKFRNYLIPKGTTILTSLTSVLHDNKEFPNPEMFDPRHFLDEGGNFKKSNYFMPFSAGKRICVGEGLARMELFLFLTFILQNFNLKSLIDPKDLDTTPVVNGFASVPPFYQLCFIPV
Cytochrome P450 2C9, sequence (P11712 whole entry): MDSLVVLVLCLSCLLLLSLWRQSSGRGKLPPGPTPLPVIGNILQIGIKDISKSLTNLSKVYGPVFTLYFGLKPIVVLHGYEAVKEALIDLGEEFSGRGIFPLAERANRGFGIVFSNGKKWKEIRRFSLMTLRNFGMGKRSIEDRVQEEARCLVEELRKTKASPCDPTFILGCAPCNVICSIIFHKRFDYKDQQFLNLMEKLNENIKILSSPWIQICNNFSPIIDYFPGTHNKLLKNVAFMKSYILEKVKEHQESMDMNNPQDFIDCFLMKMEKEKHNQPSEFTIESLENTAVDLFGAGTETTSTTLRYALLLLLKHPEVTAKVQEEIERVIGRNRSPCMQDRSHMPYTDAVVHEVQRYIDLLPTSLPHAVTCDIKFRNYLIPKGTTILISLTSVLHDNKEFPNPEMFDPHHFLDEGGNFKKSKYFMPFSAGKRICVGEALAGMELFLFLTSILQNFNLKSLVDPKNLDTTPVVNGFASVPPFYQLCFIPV

Compound: Cc1noc(C)c1[C@@H]1C[C@@](C)(c2sccc2Cl)N=C(N)S1
remaining at 10 min, 0.5 µM [1]: 21%
IC50 [2]: 300 nM
remaining at 10 min, 0.5 µM [3]: 12%
remaining at 10 min, 0.5 µM [4]: 11%

Compound: Cc1onc(-c2ccc(F)cc2)c1[C@@H]1C[C@@](C)(c2ccc(F)cc2F)N=C(N)S1
remaining at 10 min, 0.5 µM [1]: 23%
IC50 [2]: 320 nM
remaining at 10 min, 0.5 µM [3]: 35%
remaining at 10 min, 0.5 µM [4]: 24%

Compound: Cc1noc(C)c1[C@@H]1C[C@@](C)(c2cc(-c3cncnc3)c(F)cc2F)N=C(N)S1
concentration at 3 h [6]: 0.58 µM
Kp at 3 h [7]: 0.08
concentration at 3 h [8]: 7.4 µM

Compound: Cc1noc(C)c1[C@@H]1C[C@@](C)(c2ccc(F)cc2)N=C(N)S1
remaining at 10 min, 0.5 µM [1]: 90%
IC50 [2]: 600 nM
remaining at 10 min, 0.5 µM [3]: 78%
remaining at 10 min, 0.5 µM [4]: 73%

The next lines start with results.

remaining at 10 min, 0.5 µM [1]: 80%
IC50 [2]: 300 nM
remaining at 10 min, 0.5 µM [3]: 77%
remaining at 10 min, 0.5 µM [4]: 65%
Compound: Cc1nocc1[C@@H]1C[C@@](C)(c2ccc(F)cc2F)N=C(N)S1

remaining at 10 min, 0.5 µM [1]: 72%
IC50 [2]: 350 nM
concentration at 3 h [6]: 4.3 µM
remaining at 10 min, 0.5 µM [3]: 78%
remaining at 10 min, 0.5 µM [4]: 70%
Kp at 3 h [7]: 1.3
concentration at 3 h [8]: 4.3 µM
Compound: Cn1nccc1[C@@H]1C[C@@](C)(c2ccc(F)cc2F)N=C(N)S1
inhibition in vivo at 30 mg/kg [5]: 62%

remaining at 10 min, 0.5 µM [1]: 6%
IC50 [2]: 230 nM
remaining at 10 min, 0.5 µM [3]: 20%
remaining at 10 min, 0.5 µM [4]: 39%
Compound: Cc1noc(-c2ccccc2)c1[C@@H]1C[C@@](C)(c2ccc(F)cc2F)N=C(N)S1

IC50 [9]: > 20000 nM
concentration at 5 h [10]: 2.8 µM
Kp at 5 h [11]: 2.8
bioavailability [12]: > 100%
fraction unbound [13]: 0.48
fraction unbound [14]: 0.37
concentration at 5 h [16]: 6.6 µM
IC50 [17]: > 20000 nM
CL [18]: 20%
Ratio [19]: 6
Cmax [20]: 3.7 µM
remaining at 10 min, 0.5 µM [1]: 68%
IC50 [2]: 310 nM
concentration at 5 h [21]: 12 µM
concentration at 3 h [6]: 6.7 µM
Vd [22]: 8.2 L/kg
IC50 [23]: > 20000 nM
remaining at 10 min, 0.5 µM [3]: 95%
IC50 [24]: 9000 nM
fraction unbound [25]: 0.42
clearance [26]: 12 mL/min/kg
remaining at 10 min, 0.5 µM [4]: 90%
EC50 [27]: 3800 nM
Kp at 3 h [7]: 1.8
Kp at 5 h [28]: 1.8
concentration at 5 h [29]: 2.3 µM
concentration at 5 h [30]: 1.8 µM
Kp at 5 h [31]: 1.8
concentration at 5 h [33]: 0.82 µM
concentration at 3 h [8]: 6.7 µM
IC50 [34]: > 20000 nM
Cp(f) [36]: 1.8 µM
Compound: C[C@@]1(c2ccc(F)cc2F)C[C@@H](c2cncnc2)SC(N)=N1
inhibition [15]: Dose-dependent effect
inhibition [32]: Dose-dependent effect
inhibition [35]: Dose-dependent effect
